Results published in ChEMBL document CHEMBL1177807, “Structure-based optimization of potent PDK1 inhibitors” (Bioorg Med Chem Lett, 2010).
Activity calls are given as the source filed them. No cut-off for these calls is given here.

Key:
[1] = target: Aurora kinase B (Homo sapiens) (UniProt Q96GD4); assay: Inhibition of aurora B at 100 nM
[2] = target: T1, Aurora kinase A (Homo sapiens) (UniProt O14965); assay: Inhibition of aurora A at 40 nM
T1 sequence (whole entry): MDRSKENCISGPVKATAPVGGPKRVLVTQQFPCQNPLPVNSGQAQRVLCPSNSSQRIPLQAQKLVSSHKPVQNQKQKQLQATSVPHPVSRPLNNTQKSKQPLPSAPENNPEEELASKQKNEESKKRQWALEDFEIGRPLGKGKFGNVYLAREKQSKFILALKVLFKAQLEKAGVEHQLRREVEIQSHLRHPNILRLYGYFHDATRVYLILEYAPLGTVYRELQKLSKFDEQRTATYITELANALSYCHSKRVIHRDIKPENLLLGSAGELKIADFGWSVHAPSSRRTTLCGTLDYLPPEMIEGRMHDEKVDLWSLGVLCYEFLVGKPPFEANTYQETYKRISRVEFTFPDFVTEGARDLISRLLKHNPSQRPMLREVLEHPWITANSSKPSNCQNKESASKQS

MCF7 = assay: Cytotoxicity against human MCF7 cells after 72 hrs by Cell titer-glo assay; assay type: functional
How it was run: (§1)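 A2780 cells were grown in RPMI-1640 and MCF7 cells in MEM, each with heat-inactivated 10% fetal calf serum. Cells were seeded at 2500–5000 cells/well, treated with compound after 24 h, and incubated 72 h at 37 °C under 5% CO₂. Lysed-well ATP content, read by thermostable firefly luciferase, measured viable cells. IC₅₀ came from percent growth versus untreated control.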

A2780 = assay: Cytotoxicity against human A2780 cells after 72 hrs by Cell titer-glo assay; assay type: functional
How it was run: as §1

[3] = target: Cyclin-dependent kinase 2 (Homo sapiens, UniProt P24941); assay: Inhibition of CDK2
[4] = target: T2, 3-phosphoinositide-dependent protein kinase 1 (Homo sapiens, UniProt O15530); assay: (§2) Inhibition of PDK1
T2 sequence (O15530 whole entry): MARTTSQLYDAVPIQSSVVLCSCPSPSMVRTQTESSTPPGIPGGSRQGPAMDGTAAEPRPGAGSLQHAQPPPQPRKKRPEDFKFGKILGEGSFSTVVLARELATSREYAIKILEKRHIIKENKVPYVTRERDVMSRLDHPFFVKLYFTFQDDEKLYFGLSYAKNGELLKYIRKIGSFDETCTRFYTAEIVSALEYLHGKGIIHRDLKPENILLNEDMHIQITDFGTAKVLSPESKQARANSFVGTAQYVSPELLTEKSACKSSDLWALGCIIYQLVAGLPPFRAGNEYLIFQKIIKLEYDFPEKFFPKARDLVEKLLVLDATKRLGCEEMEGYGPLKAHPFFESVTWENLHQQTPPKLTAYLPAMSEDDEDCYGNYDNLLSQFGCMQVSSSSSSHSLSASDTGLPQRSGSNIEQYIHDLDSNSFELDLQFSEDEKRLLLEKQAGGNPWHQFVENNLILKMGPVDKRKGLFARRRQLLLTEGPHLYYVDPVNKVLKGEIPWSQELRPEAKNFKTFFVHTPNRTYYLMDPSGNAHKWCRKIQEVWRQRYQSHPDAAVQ

[5] = target: T3, 3-phosphoinositide-dependent protein kinase 1 (Homo sapiens) (UniProt O15530); assay: as §2
T3 sequence (whole entry): T2 sequence (O15530 whole entry)

Aurora kinase B (Homo sapiens), sequence (Q96GD4 whole entry): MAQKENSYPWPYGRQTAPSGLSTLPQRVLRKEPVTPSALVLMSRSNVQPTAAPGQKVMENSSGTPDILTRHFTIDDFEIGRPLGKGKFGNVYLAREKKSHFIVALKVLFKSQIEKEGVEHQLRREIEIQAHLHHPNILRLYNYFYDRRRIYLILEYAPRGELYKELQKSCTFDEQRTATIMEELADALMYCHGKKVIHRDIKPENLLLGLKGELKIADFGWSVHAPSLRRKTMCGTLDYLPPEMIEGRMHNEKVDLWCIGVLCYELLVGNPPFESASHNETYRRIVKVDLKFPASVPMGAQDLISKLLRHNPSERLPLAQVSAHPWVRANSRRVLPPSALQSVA

Row | inhibition [1] | inhibition [2] | IC50 [3] | IC50 [4] | IC50 [5] | SMILES | Activity (MCF7) | Activity (A2780)
1 | Active | Active | 500 nM | 85 nM | – | Cc1cc(CNC(=O)c2nn(CCCN)c3c2CCc2cnc(Nc4cccc(CC(=O)N(C)C)c4)nc2-3)ccn1 [NERVIANO] | >10 µM | 5.9 µM
2 | – | – | 10 nM | 2740 nM | – | NC(=O)Cn1nc(C(N)=O)c2c1-c1nc(Nc3ccccc3)ncc1CC2 | 6 µM | 2.71 µM

The next lines start with the compound.

Row | SMILES | inhibition [1] | inhibition [2] | IC50 [3] | IC50 [4] | IC50 [5] | Activity (MCF7) | Activity (A2780)
3 | NCCCn1nc(C(N)=O)c2c1-c1nc(Nc3ccccc3)ncc1CC2 | – | – | 1 nM | 36 nM | – | 0.14 µM | 0.12 µM
4 | NC(=O)c1nn(CC2CCNCC2)c2c1CCc1cnc(Nc3ccccc3)nc1-2 | – | – | 12 nM | – | – | 1.36 µM | 0.51 µM
5 | Cc1cc(CNC(=O)c2nn(C)c3c2CCc2cnc(Nc4ccc(N5CCN(C)CC5)cc4)nc2-3)ccn1 | – | – | 319 nM | – | 713 nM | 4.91 µM | 0.17 µM
